The test system of this data set is MS2 coat protein. As to the kind of experiment: apparent Kd, MS2 coat protein; higher = weaker binding; RNA-MaP array; FMN 200 µM where present. The method in brief:
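In 100 mM Tris-HCl pH 7.5, 80 mM KCl, 4 mM MgCl2, BSA, DTT, yeast tRNA and Tween-20, SNAP-549-labelled MS2 coat protein was titrated from 0.7 or 1.5 nM, doubling to 3 µM, over designs transcribed by stalled E. coli RNA polymerase on Illumina sequencing-chip clusters. This was done first without ligand, then with ligand held constant. After green signal was normalised to red-channel RNA signal and control-cluster median Fmax, the apparent Kd was taken as the median of filtered per-cluster binding-curve fits.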

[1] abbreviates: designed as: ON switch for flavin mononucleotide, no ligand.
Setting [2] is: ligand present: flavin mononucleotide, designed as: ON switch for flavin mononucleotide.
The mark [3] stands for this setting: designed as: OFF switch for flavin mononucleotide, no ligand.
[4] abbreviates: ligand present: flavin mononucleotide, designed as: OFF switch for flavin mononucleotide.

A word on the apparent Kd: it is the concentration giving half-maximal binding under the conditions of the assay.

On to “CACAGGGAUUCAGGAUAUAUUAGCCGAGGCCGCGUAGAAGGGAAAUCCUGACAUGAGGAUCACCCAUGUUAACCCACUUUCCAU”, for which the “apparent Kd” value is, setting by setting: under setting [1], 28.2 nM; under setting [2], 28.8 nM.
In the same order, the values of “GGGAAUAAACCCGUCUCCGCCCAACCAGAAGGGCACGAUAAUAUUACAUGAGGAUCACCCAUGUUGCAGGAUAUGGUGGGCCUC” are 180 nM and 76.9 nM.
In the same order, the values of “GCCAUCGCAUGAGGAUAUGCUCCCGUUUCGGGAGCAGAAGGCAUGUCACAAGACAUGAGGAUCACCCAUGUAGUUAUGAUGGCA” are 221 nM and 8.6 nM.
The matching figures for “UAAAGCUCCGAGAAGGUAUGCGUACAUGAGGAUCACCCAUGUCAAAGCAUAAGGAUAUCGUGUGCGUGCGUCGAAUGUAGGAAA”: 10.2 nM and 5.55 nM.
“AAAUUUAACGAAGGAUAUGCUGACAUGAGGAUCACCCAUGUGUGCUUUGUGUUGCUGAAAUUGGAGCAGAAGGUCGUAUACAUA”: the “apparent Kd” value turned out to be 101 nM under setting [3] and 148 nM under setting [4].
In the same order, the values of “GGGUUGGGAGGAUAUCCAAUAUAUGACAUGAGGAUCACCCAUGUUUCCACUCGUACCUCCGGAGAAGGCCCAUCCC” are 22.9 nM and 21.1 nM.
In the case of “GGUGGACAUGAGGAUCACCCAUGUGAGGAUAUCGGCCGGUUCGUGGUGGCUGGCGUCUCGAGAAGGCGCAUAGU”, the “apparent Kd” value under setting [3] worked out at 35 nM and the “apparent Kd” value under setting [4] came out at 45.7 nM.
“CAAUUCCGAGGAUAUACAUGAGGAUCACCCAUGUCGGGCCUCAGCGUUUAGCGCUUAAGUAGAAGGUGGGUUUC”: the “apparent Kd” value by setting is: under setting [3], 40.7 nM; under setting [4], 54.5 nM.
Turning to “UGGGAUGGCUAGAAGGCUCCGUAUACUAAAGGGAGAGGAUAUGGCACAUGAGGAUCACCCAUGUGUACCUGUAGGUGAUCCACA”, the “apparent Kd” value under setting [3] is 276 nM and the “apparent Kd” value under setting [4] is 70 nM.
For “UUUUUUGUUGUGAGGAUAUCGUUUUUGUUUUGGAUCGAGAAGGCACAUGAGGAUCACCCAUGUUUGUUGUGGUU”, the “apparent Kd” value reads like this: under setting [3], 88.8 nM; under setting [4], 159 nM.
Take “GGACGUCCCAUUAACAUGAGGAUCACCCAUGUCAAAAGACAUGAGGAUAUGCAUCCUAAUUGGAUGCAGAAGGCAUGGACGUCC”: the “apparent Kd” value is, setting by setting: under setting [1], 1180 nM; under setting [2], 87.3 nM.
On to “CGGAUGUCAGGAUAUCGUGCAUACAACGAAAGUUCUAUGUGCGAGAAGGGACAUGAGGAUCACCCAUGUUAACG”, for which the “apparent Kd” value reads like this: under setting [3], 59.5 nM; under setting [4], 250 nM.
In the case of “CAGCGAUAGCUGAACAAUCUAUCACAGGAUAUUCAUAAAACAUGAGGAUCACCCAUGUGAAAUUGGGAGAAGGGUGAUAGAUUG”, the “apparent Kd” value is 10.8 nM under setting [1] and 5.04 nM under setting [2].
As for “GUGCCUUGGAAGAAGGCCGAUAGCAAAGCUAUCGGAGGAUAUUCAUACCGGAAACGGACAUGAGGAUCACCCAUGUGGCACAAA”, the “apparent Kd” value under setting [1] came to 15.3 nM and the “apparent Kd” value under setting [2] was 6.96 nM.
As for “GUCCUUAGCGAGGAUAUCGGGCGGGUUUUUGUUUGAGAAGGCGUGACAUGAGGAUCACCCAUGUGGCGCGUGGG”, the “apparent Kd” value was 39.2 nM under setting [3] and 69.7 nM under setting [4].
Regarding “AGGGUGGGAGGAUAUCCAAUAUAUGACAUGAGGAUCACCCAUGUUUCCACUCGUACCUCCGGAGAAGGCCCUUCCA”, the “apparent Kd” value under setting [3] stood at 19.9 nM and the “apparent Kd” value under setting [4] is 19.7 nM.
Take “AUUUAUGUUGAGGAUAUGCUAAAAUGUAUAGUUGCAGAAGGCGACACAUGAGGAUCACCCAUGUUCAUGGAAUU”: the “apparent Kd” value by setting is: under setting [3], 37 nM; under setting [4], 43.7 nM.
The matching figures for “UAAAAGUAGGUAGGAUAUCAUCACGGAAGAUCCUGGAUACUUAGUACAUGAGGAUCACCCAUGUAUGAGAAGGACCAGUGUUUG”: 12.5 nM and 14.8 nM.
For “AAAAAACAUGAGGAUCACCCAUGUCCUCGGACGUGAGGAUAUGUACAGACUUCGGUCUGUACAGAAGGCAUGUCAA”, the “apparent Kd” value by setting is: under setting [1], 408 nM; under setting [2], 604 nM.
Regarding “AAGACAUGAGGAUCACCCAUGUAAAGACCGGUCGAUCAAUGUGAGGAUAUACCAUAAUUGAUAGGGUAGAAGGCACUGGGUUGA”, the “apparent Kd” value is 168 nM under setting [1] and 128 nM under setting [2].
With “AAACACAGACAUGAGGAUCACCCAUGUUAUGAAGAUACUGGGAGAAGGGCGAUUGCAAAGCAAUCGCAGGAUAUUCGUAUUGUG”, the “apparent Kd” value runs as follows: under setting [1], 31.2 nM; under setting [2], 11 nM.
The matching figures for “AUGGUUGUCGUAGGAUAUGUAGGAUAUUCCUACAUGAGGAUCACCCAUGUUCGCAUGGAAGAAGGACAGAAGGACGAUGACCAA”: 531 nM and 21.1 nM.
The matching figures for “ACAUGAGGAUCACCCAUGUGUGCAUAGGAUAUUGAGGAUCAGGGAUGUUUUUUUGGAUAUGCCCACAAGAAGGAUGAAAGUAUU”: 13.2 nM and 12.6 nM.
Turning to “AAGCAUUGGCUUCUCAUCUACAUGAGGAUCACCCAUGUCGGGAGAAGGAGGCGUUGACGAAUAGCCUAGGAUAUCCUAACGUGC”, the “apparent Kd” value turned out to be 6.84 nM under setting [3] and 6.99 nM under setting [4].
As to “GCUAGGAGUGUGAGGAUAUGCUGAACCUUGGUUCAGCAGAAGGCACAUGAGGAUCACCCAUGUGAAGACCUAGC”, the “apparent Kd” value by setting is: under setting [3], 25.7 nM; under setting [4], 149 nM.
In the same order, the values of “UGUGUCUGUAGAGGAUAUCCGGGCGUUCGGCUAGGAGAAGGCUGCAACACAUGAGGAUCACCCAUGUAGGUUGUGUCUCCCUAC” are 9.9 nM and 29.7 nM.
In the same order, the values of “UUGUUAGGGAGAGGAUAUUGACAUGAGGAUCACCCAUGUAUUUGGGAGUGUUUACUGAAUUCUUACGAGAAGGCUUACGAAAUU” are 329 nM and 246 nM.
Consider “AUUAUACAUGAGGAUCACCCAUGUUUUGGUGGAUCAGGAUAUAAAUUGAAUGAGUUUUAGUUAGAAGGGAUAUUUA”, for which the “apparent Kd” value is 50.6 nM under setting [1] and 36.3 nM under setting [2].
For the sequence “CUGAUGUUAGGAUAUCAGGUCGCGCGCGAAGGCGCGCAGCAUGAGAAGGAACAUGAGGAUCACCCAUGUGACGA”, the “apparent Kd” value under setting [3] was determined as 22.4 nM and the “apparent Kd” value under setting [4] turned out to be 60.5 nM.
As for “ACAUGAGGAUCACCCAUGUAAACAUAGGAUAUUGGUGAUCAGGCAUGUUAUACAGGAUAUGUCUGCGAGAAGGAUGCACGUUGC”, the “apparent Kd” value is 583 nM under setting [1] and 465 nM under setting [2].
As for “AGUCAUACAGGAUAUACAUGAGGAUCACCCAUGUAUAUCCUACAUGGGUGAUCCUCAUGUAGAAGGGUAUGACA”, the “apparent Kd” value reads like this: under setting [3], 13.5 nM; under setting [4], 11.6 nM.
For “GCGUAUAUAAGAUUUAUUAAACAGUCAGAAGGUGAUAAUACGACAUGAGGAUCACCCAUGUAAUUCAAGGAUAUGAUCAUACGC”, the “apparent Kd” value reads like this: under setting [1], 98.5 nM; under setting [2], 27.2 nM.
As to “AUAUCCUUUUUAUACAUGAGGAUCACCCAUGUUUUUCUUACGUAGGAUAUCGUUGUUUUUUUUUACGAGAAGGACGUAGAAUGU”, the “apparent Kd” value came out at 23.6 nM under setting [1] and 23.9 nM under setting [2].
For the sequence “AAAAAAAAAAGGCAGGAUAUCUAAAAAAAAACAUGAGGAUCACCCAUGUAAAAAAAAAAAAAGUGGGAGAAGGGCCAAAAAAAAAA”, the “apparent Kd” value was found to be 35.9 nM under setting [1] and 18.1 nM under setting [2].
As to “GUAGUACAUGAGGAUCACCCAUGUGUAGAAGCAUGAGGAUAUGUCAGUCCAUGAAAAACGAUAGAAGGCAUGGUGA”, the “apparent Kd” value reads like this: under setting [1], 178 nM; under setting [2], 176 nM.
On to “UGGGUCACAGGAUAUACAUGAGGAUCACCCAUGUCGUAUUUCGUGGCGGAGAGCUCGAGUAGAAGGGUGCAUCC”, for which the “apparent Kd” value runs as follows: under setting [3], 119 nM; under setting [4], 87.4 nM.

The record behind these values is the EternaBench riboswitch data.
